This is an account of results in ChEMBL document CHEMBL1125520, “Improved brain delivery of AZT using a glycosyl phosphotriester prodrug” (1992).

For assay [1], the species on record is Mus musculus. The experiment in a line: In Vitro detection by Gray and Whittaker method for the total internal nucleoside. In kind it is functional. The essentials: (§1)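 Crude synaptosomes from three mouse brains were prepared by Gray–Whittaker homogenization in 10% sucrose buffered with 5 mM Tris-HCl, pH 7.4. The 7000g pellet was resuspended and incubated with each nucleoside at 3 mM for 15 min at 37 °C, stopped by cold 10-fold dilution and washed twice. Internal nucleoside was extracted in acetonitrile–water (3:1) and measured by HPLC.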

The species entered for assay [2] is Mus musculus. The experiment in a line: In Vitro detection by Gray and Whittaker method for % of internalization by comparing with external nucleoside of 2000 nM/g. The class given is functional. The essentials:
as §1

The species named for assay [3] is Mus musculus. The experiment in a line: Concentration of external nucleoside in mouse brain. In kind it is functional. In short, it runs like this: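 Male Swiss mice (6 weeks, 18–20 g) dosed by oral gavage in saline vehicle at 20 mg/kg AZT or molar equivalent (3 mM, 1.5 µmol/mouse). Brains taken 0.5–48 h post-dose, homogenized in acetonitrile–water 3:1, centrifuged, lyophilized and filtered. Analysed by column-switching C18 HPLC with diode-array detection against spiked standards and vehicle controls. Three mice per time point, triplicates; not recovery-corrected.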

Assay [4] concerns Mus musculus. The experiment in a line: In Vivo detection in Mice plasma after oral administration of 20 mg/kg detected in the form of AZT 5`-P after 48 hr. The class given is functional, organism-based. Also noted: dose 20 mg/kg.
Assay [5] relates to Mus musculus. As to the kind of experiment: In Vivo detection in Mice plasma after oral administration of 20 mg/kg detected in the form of AZT after 0.5 hr. The class given is functional, organism-based. Also noted: dose 20 mg/kg.
Assay [6] concerns Mus musculus. The experiment in a line: In Vivo detection of total AZT in Mice plasma after oral administration of 20 mg/kg after 4 hr. The class given is functional, organism-based. Also noted: dose 20 mg/kg. In short, it runs like this:
(§2)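 Male Swiss mice (18–20 g, six weeks old) given the test substance or vehicle ([…]) by gavage as a 3 mM solution (1.5 µmol/mouse). Aortic blood was collected into heparinized tubes at 0.5–48 h and centrifuged at 13000g for 10 min. Plasma was stored at -22 °C and analysed by HPLC. Three mice were used per time point, in triplicate. Values were not corrected for recovery.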

Assay [7] concerns Mus musculus. The experiment in a line: In Vivo detection in Mice plasma after oral administration of 20 mg/kg detected in the form of AZT after 24 hr. In kind it is functional, organism-based. Also noted: dose 20 mg/kg.
Assay [8] concerns Mus musculus. The experiment in a line: In Vivo detection in Mice plasma after oral administration of 20 mg/kg detected in the form of AZT 5`-P after 0.5 hr. Also noted: dose 20 mg/kg. In kind it is functional, organism-based.
For assay [9], the system named is Mus musculus. The experiment in a line: In Vivo detection in Mice plasma after oral administration of 20 mg/kg detected in the form of AZT 5`-P after 8 hr. Also noted: dose 20 mg/kg. In kind it is functional, organism-based.
For assay [10], the system named is Mus musculus. The experiment in a line: In Vivo detection in Mice plasma after oral administration of 20 mg/kg detected in the form of AZT 5`-P after 4 hr. The class given is functional, organism-based. Also noted: dose 20 mg/kg.
Assay [11] relates to Mus musculus. The experiment in a line: In Vivo detection in Mice plasma after oral administration of 20 mg/kg detected in the form of AZT after 48 hr. In kind it is functional, organism-based. Also noted: dose 20 mg/kg.
In assay [12] the test system is Mus musculus. As to the kind of experiment: In Vivo detection of total AZT in Mice plasma after oral administration of 20 mg/kg after 48 hr. Also noted: dose 20 mg/kg. The class given is functional, organism-based. In short, it runs like this:
as §2

For assay [13], the system named is Mus musculus. As to the kind of experiment: In Vivo detection in Mice plasma after oral administration of 20 mg/kg detected in the form of AZT after 8 hr. In kind it is functional, organism-based. Also noted: dose 20 mg/kg.
In assay [14] the test system is Mus musculus. The experiment in a line: In Vivo detection of total AZT in Mice plasma after oral administration of 20 mg/kg after 24 hr. The class given is functional, organism-based. Also noted: dose 20 mg/kg. The essentials:
as §2

Assay [15] deals with Mus musculus. The experiment in a line: In Vivo detection in Mice plasma after oral administration of 20 mg/kg detected in the form of AZT after 2 hr. In kind it is functional, organism-based. Also noted: dose 20 mg/kg.
Assay [16] has as its system Mus musculus. The experiment in a line: In Vivo detection of total AZT in Mice plasma after oral administration of 20 mg/kg after 8 hr. Also noted: dose 20 mg/kg. The class given is functional, organism-based. In short, it runs like this:
as §2

For assay [17], the system named is Mus musculus. The experiment in a line: In Vivo detection of total AZT in Mice plasma after oral administration of 20 mg/kg after 2 hr. The class given is functional, organism-based. Also noted: dose 20 mg/kg. In short, it runs like this:
as §2

Assay [18] relates to Mus musculus. The experiment in a line: In Vivo detection of total AZT in Mice plasma after oral administration of 20 mg/kg after 1 hr. Also noted: dose 20 mg/kg. In kind it is functional, organism-based. In short, it runs like this: as §2
Assay [19] relates to Mus musculus. As to the kind of experiment: In Vivo detection in Mice plasma after oral administration of 20 mg/kg detected in the form of AZT 5`-P after 24 hr. The class given is functional, organism-based. Also noted: dose 20 mg/kg.
Assay [20] concerns Mus musculus. The experiment in a line: In Vivo detection in Mice plasma after oral administration of 20 mg/kg detected in the form of AZT after 1 hr. In kind it is functional, organism-based. Also noted: dose 20 mg/kg.
For assay [21], the system named is Mus musculus. As to the kind of experiment: In Vivo detection of total AZT in Mice plasma after oral administration of 20 mg/kg after 0.5 hr. The class given is functional, organism-based. Also noted: dose 20 mg/kg. The essentials: as §2
Assay [22] concerns Mus musculus. The experiment in a line: In Vivo detection in Mice plasma after oral administration of 20 mg/kg detected in the form of AZT 5`-P after 1 hr. The class given is functional, organism-based. Also noted: dose 20 mg/kg.
The subject of assay [23] is Mus musculus. As to the kind of experiment: In Vivo detection in Mice plasma after oral administration of 20 mg/kg detected in the form of AZT 5`-P after 2 hr. In kind it is functional, organism-based. Also noted: dose 20 mg/kg.
The subject of assay [24] is Mus musculus. The experiment in a line: In Vivo detection in Mice plasma after oral administration of 20 mg/kg detected in the form of AZT after 4 hr. Also noted: dose 20 mg/kg. In kind it is functional, organism-based.

In [1], `Cc1cn([C@H]2C[C@H](N=[N+]=[N-])[C@@H](COP(=O)(O)O)O2)c(=O)[nH]c1=O` [AZIDOTHYMIDINE MONOPHOSPHATE] showed a Brain content of 1.1 nM/g. The same compound came in with an Internalisation in assay [2] of 0.06%. In assay [3], the External nucleoside was determined as 2000 nM/g.

For `Cc1cn([C@H]2C[C@H](N=[N+]=[N-])[C@@H](CO)O2)c(=O)[nH]c1=O` [ZIDOVUDINE], the Plasma content in assay [4] was 0 nM ml-1; in assay [5], 26.6 nM ml-1; in assay [6], 4.4 nM ml-1; in [7], 0 nM ml-1; in assay [8], 21.7 nM ml-1; in assay [9] it was 0 nM ml-1. For the same compound, the Plasma content in assay [10] was found to be 0 nM ml-1; in assay [11], 0 nM ml-1; in [12], 0 nM ml-1; in assay [13], 0 nM ml-1; in assay [14], 0 nM ml-1; in assay [15], 6 nM ml-1. Besides, the Plasma content in assay [16] was 0 nM ml-1; in [17] it was 19.1 nM ml-1; in [18] it was 43.2 nM ml-1; in assay [19], 0 nM ml-1; in assay [20], 15.7 nM ml-1; in [21] it was 48.3 nM ml-1. The Plasma content worked out at 27.5 nM ml-1 in [22], 13.1 nM ml-1 in assay [23] and 4.4 nM ml-1 in assay [24]. This compound returned an Internalisation in assay [2] of 0.03%.
